Data from ChEMBL document CHEMBL3232837, “Synthesis and evaluation of new Hsp90 inhibitors based on a 1,4,5-trisubstituted 1,2,3-triazole scaffold” (J Med Chem, 2014).
The source made the active and inactive calls. The calls are words filed in the database; no cut-off is given here.

Key:
NCI-H460 [1] = test: Cell cycle arrest in human NCI-H460 cells assessed as accumulation at G2/M phase at 2 times IC50 after 24 to 72 hrs by propidium iodide staining-based FACS flow cytometric analysis; type: functional
[2] = target: Heat shock protein HSP 90-beta (Homo sapiens) (UniProt P08238); test: Inhibition of HSP90 in human A431 cells overexpressing EGFR assessed as downregulation of EGFR protein expression after 24 hrs by Western blot analysis; type: cell-based; settings: A-431
In short: (§1)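 A431 cells treated 24 h after seeding for 24 h over a concentration range; 17-DMAG 0.2 µM as reference. Cells lysed in RIPA buffer with protease and phosphatase inhibitors, protein measured by Bradford. Equal protein run on SDS-PAGE and blotted to nitrocellulose, then probed for EGFR, Cdk4, Akt, Hsp70 and actin. ECL detection; densitometry normalized to β-actin. Run at least twice.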

[3] = target: Heat shock protein HSP 90-alpha (Homo sapiens, UniProt P07900); test: Displacement of GM-FITC from full-length recombinant human Hsp90-alpha after 4 hrs by fluorescence polarization assay
[4] = target: Heat shock protein HSP 90-beta (Homo sapiens) (UniProt P08238); test: Inhibition of HSP90 in human A431 cells overexpressing EGFR assessed as induction of HSP70 protein expression after 24 hrs by Western blot analysis; type: cell-based; settings: A-431; in short: as §1
A-431 = test: Antitumor activity against human A431 cells overexpressing EGFR xenografted in CD-1 nude mouse assessed as tumor growth inhibition at 5 mg/kg, ip administered as q2d/week for 2 weeks starting 3 days after tumor injection measured on day 5 post last dose relative to vehicle-treated control; type: functional; settings: A-431, ip, route intraperitoneal, read-out: TGI
In short: (§2)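 Female athymic nude mice, 5-6 weeks old, inoculated s.c. in right flank with 5 × 10^6 exponentially growing tumor cells. Intraperitoneal dosing in 10 mL/kg, starting 3 days post-implant. Tumor volume = d²·D/2 from calipered shortest and longest diameters, measured biweekly. TVI% = 100 − (mean TV treated/mean TV control × 100), scored 5 days after last dose. Mann-Whitney test vs vehicle group; 8 mice per group.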

[5] = Metabolic stability in human plasma assessed as compound remaining at 5 uM measured at 120 mins by LC/MS analysis; type: ADME, cell-free
In short: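 Compound added to human plasma at 5 µM final and incubated at 37 °C for up to 120 min. Samples quenched in two volumes of chilled acetonitrile and centrifuged at 4 °C. Remaining compound quantified by LC/MS.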

Mus musculus [6] = test: In vivo inhibition of HSP90 in human A431 cells overexpressing EGFR xenografted in CD-1 nude mouse assessed as downregulation of AKT protein expression at 5 mg/kg, ip administered as q2d/week for 2 weeks starting 3 days after tumor injection measured at 2 hrs post last dose by Western blot analysis; type: functional, organism-based; design: dose 5 mg/kg; settings: A-431
In short: (§3)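 Nude-mouse s.c. xenografts given i.p. compound from day 3. Tumors excised 2 h (A431) or 6 h (GTL-16) after last dose and homogenized in tissue protein extraction reagent with 10 µg/ml protease inhibitor cocktail. Whole lysates analysed by Western blot with actin as loading control; two tumor samples per group shown.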

Mus musculus [7] = test: (§4) In vivo inhibition of HSP90 in human GTL16 cells overexpressing c-Met xenografted in CD-1 nude mouse assessed as induction of HSP70 protein expression at 5 mg/kg, ip administered as q2d/week for 2 weeks starting 3 days after tumor injection measured at 6 hrs post last dose by Western blot analysis; type: functional, organism-based; design: dose 5 mg/kg; in short: as §3
Mus musculus [8] = test: Toxicity in CD-1 nude mouse xenografted with human A431 cells overexpressing EGFR assessed as mortality at 5 mg/kg, ip administered as q2d/week for 2 weeks starting 3 days after tumor injection measured on day 5 post last dose relative to vehicle-treated control; type: organism-based, A-431; design: dose 5 mg/kg, route intraperitoneal; settings: in vivo
In short: (§5)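 S.c. right-flank xenografts, 5 × 10^6 cells, in female athymic nude mice 5-6 weeks old. Intraperitoneal dosing in 10 mL/kg from day 3 post-implant. Lethal toxicity counted as deaths in treated mice occurring before the first control mouse died, reported as dead/treated (8 per group). Body weight loss was also tracked from the first treatment day.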

Mus musculus [9] = test: as §4, with “downregulation” for “induction”, “c-Met” for “HSP70”; type: functional, organism-based; design: dose 5 mg/kg; in short: as §3
Mus musculus [10] = test: In vivo inhibition of HSP90 in human A431 cells overexpressing EGFR xenografted in CD-1 nude mouse assessed as downregulation of EGFR protein expression at 5 mg/kg, ip administered as q2d/week for 2 weeks starting 3 days after tumor injection measured at 2 hrs post last dose by Western blot analysis; type: functional, organism-based; design: dose 5 mg/kg; settings: A-431; in short: as §3
Mus musculus [11] = test: as §4, with “downregulation” for “induction”, “CDK4” for “HSP70”; type: functional, organism-based; design: dose 5 mg/kg; in short: as §3
Mus musculus [12] = test: as §4, with “downregulation” for “induction”, “AKT” for “HSP70”; type: functional, organism-based; design: dose 5 mg/kg; in short: as §3
Mus musculus [13] = test: Toxicity in CD-1 nude mouse xenografted with human GTL16 cells overexpressing c-Met assessed as mortality at 5 mg/kg, ip administered as q2d/week for 2 weeks starting 3 days after tumor injection measured on day 5 post last dose relative to vehicle-treated control; type: organism-based; design: dose 5 mg/kg, route intraperitoneal; settings: in vivo; in short: as §5
Mus musculus [14] = test: In vivo inhibition of HSP90 in human A431 cells overexpressing EGFR xenografted in CD-1 nude mouse assessed as downregulation of CDK4 protein expression at 5 mg/kg, ip administered as q2d/week for 2 weeks starting 3 days after tumor injection measured at 2 hrs post last dose by Western blot analysis; type: functional, organism-based; design: dose 5 mg/kg; settings: A-431; in short: as §3
Mus musculus [15] = test: Toxicity in CD-1 nude mouse xenografted with human A431 cells overexpressing EGFR assessed as body weight loss at 5 mg/kg, ip administered as q2d/week for 2 weeks starting 3 days after tumor injection measured on day 5 post last dose relative to vehicle-treated control; type: organism-based, A-431; design: dose 5 mg/kg, route intraperitoneal; settings: in vivo
In short: (§6)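 Female athymic nude mice carrying s.c. xenografts, dosed i.p. (mg/10 mL/kg per administration) starting 3 days after tumor injection. BWL% = 100 − (mean BW day x/mean BW day 1 × 100), day 1 being the first treatment day. Maximum BWL% recorded. Lethal toxicity counted as deaths before the first control death.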

[16] = Antitumor activity against human GTL16 cells overexpressing c-Met xenografted in CD-1 nude mouse assessed as tumor growth inhibition at 5 mg/kg, ip administered as q2d/week for 2 weeks starting 3 days after tumor injection measured on day 5 post last dose relative to vehicle-treated control; type: functional; settings: GTL 16, ip, route intraperitoneal, read-out: TGI; in short: as §2
NCI-H460 [17] = test: Cytotoxicity against human NCI-H460 cells assessed as growth inhibition after 72 hrs by SRB assay; type: functional, cell-based; settings: NCI-H460, 72 h
In short: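 NCI-H460 cells grown in RPMI-1640 with 10% heat-inactivated FBS, seeded at about 10% confluence and allowed 24 h recovery. Exposed to graded drug concentrations or solvent for 72 h. Surviving fraction measured by sulforhodamine B. IC50 is the concentration giving a 50% drop in cell number vs vehicle, from dose-response curve fitting; mean of n=4 with SD.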

[18] = target: Heat shock protein HSP 90-beta (Homo sapiens) (UniProt P08238); test: Inhibition of HSP90 in human A431 cells overexpressing EGFR assessed as downregulation of AKT protein expression after 24 hrs by Western blot analysis; type: cell-based; settings: A-431; in short: as §1
[19] = target: Heat shock protein HSP 90-beta (Homo sapiens) (UniProt P08238); test: Inhibition of HSP90 in human A431 cells overexpressing EGFR assessed as downregulation of CDK4 protein expression after 24 hrs by Western blot analysis; type: cell-based; settings: A-431; in short: as §1
NCI-H460 [20] = test: Induction of apoptosis in human NCI-H460 cells assessed as cell with hypodiploid DNA content at 2 times IC50 after 24 to 72 hrs by propidium iodide staining-based FACS flow cytometric analysis; type: functional
Mus musculus [21] = test: Toxicity in CD-1 nude mouse xenografted with human GTL16 cells overexpressing c-Met assessed as body weight loss at 5 mg/kg, ip administered as q2d/week for 2 weeks starting 3 days after tumor injection measured on day 5 post last dose relative to vehicle-treated control; type: organism-based; design: dose 5 mg/kg, route intraperitoneal; settings: in vivo; in short: as §6
Mus musculus [22] = test: In vivo inhibition of HSP90 in human A431 cells overexpressing EGFR xenografted in CD-1 nude mouse assessed as induction of HSP70 protein expression at 5 mg/kg, ip administered as q2d/week for 2 weeks starting 3 days after tumor injection measured at 2 hrs post last dose by Western blot analysis; type: functional, organism-based; design: dose 5 mg/kg; settings: A-431; in short: as §3

Sequence of Heat shock protein HSP 90-beta (Homo sapiens) (P08238 whole entry): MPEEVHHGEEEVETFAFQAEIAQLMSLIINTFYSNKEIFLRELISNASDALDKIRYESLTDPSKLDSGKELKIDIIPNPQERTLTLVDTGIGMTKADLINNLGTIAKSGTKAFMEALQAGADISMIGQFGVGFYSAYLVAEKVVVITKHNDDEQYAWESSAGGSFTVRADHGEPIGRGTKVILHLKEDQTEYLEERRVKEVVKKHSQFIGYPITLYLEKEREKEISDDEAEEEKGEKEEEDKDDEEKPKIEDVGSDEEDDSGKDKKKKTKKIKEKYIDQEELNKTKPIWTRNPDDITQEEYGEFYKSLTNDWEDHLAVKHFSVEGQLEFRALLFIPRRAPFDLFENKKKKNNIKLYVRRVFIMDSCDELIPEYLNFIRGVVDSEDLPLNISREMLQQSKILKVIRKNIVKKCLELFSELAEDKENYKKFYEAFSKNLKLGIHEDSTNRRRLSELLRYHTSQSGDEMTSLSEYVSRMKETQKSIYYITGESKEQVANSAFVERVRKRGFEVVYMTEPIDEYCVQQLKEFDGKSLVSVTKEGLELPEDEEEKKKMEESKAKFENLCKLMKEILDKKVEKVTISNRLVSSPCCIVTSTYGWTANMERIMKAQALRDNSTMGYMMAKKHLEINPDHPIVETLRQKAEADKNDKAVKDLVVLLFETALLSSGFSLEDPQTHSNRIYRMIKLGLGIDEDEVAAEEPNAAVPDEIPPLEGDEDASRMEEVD

For `CCNC(=O)c1nnn(-c2cc(C(C)C)c(O)cc2O)c1-c1ccc(CN2CCOCC2)cc1`, the Activity (NCI-H460 [1]) was “Active”, the inhibition [2] was “Dose-dependent effect” and the IC50 [3] was under 5 nM. For the same compound, the inhibition [4] was “Dose-dependent effect”, the inhibition in vivo at 5 mg/kg (A-431) was 49% and the remaining at 2 h, 5 µM [5] was 65%. For the same compound, the inhibition (Mus musculus [6]) was “Active”, the inhibition (Mus musculus [7]) was “Active” and the Activity (Mus musculus [8]) was “Non-toxic”. The inhibition (Mus musculus [9]) was “Active”, the inhibition (Mus musculus [10]) was “Active” and the inhibition (Mus musculus [11]) was “Active”. The inhibition (Mus musculus [12]) was “Active”, the Activity (Mus musculus [13]) was “Non-toxic” and the inhibition (Mus musculus [14]) was “Active”. The Imax (Mus musculus [15]) was 1%, the inhibition in vivo at 5 mg/kg [16] was 42% and the IC50 (NCI-H460 [17]) was 4 nM. For the same compound, the inhibition [18] was “Dose-dependent effect”, the inhibition [19] was “Dose-dependent effect” and the Activity (NCI-H460 [20]) was “Active”. The Imax (Mus musculus [21]) was 17% and the inhibition (Mus musculus [22]) was “Active”.
